We go through 19 compounds from ChEMBL document CHEMBL3588851, “Antiviral Matrine-Type Alkaloids from the Rhizomes of Sophora tonkinensis” (J Nat Prod, 2015).

The source made the active and inactive calls. No cut-off for these calls is given here.

Data set [1] relates to Influenza A virus. Description: Antiviral activity against influenza A virus (A/Hanfang/359/95(H3N2)) infected in MDCK cells assessed as inhibition of virus-induced cytopathogenic effect dosed 1 hr after viral adsorption. It counts as functional, organism-based. (In general: Protection from cytopathic effect is a common read-out in antiviral testing.)
A short description of data set [2]: Cytotoxic activity against MDCK cells assessed as cytopathogenic effect incubated for 48 hrs. In kind it is cell-based, Canis lupus familiaris. Particulars: dog, read-out: TC50. An outline of the steps: (§1)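 Cells plated in 96-well plates; after 24 h, monolayers exposed to various concentrations of compound for 48 h at 37 °C, 5% CO2. Toxicity monitored by cytopathogenic effect (CPE). Median toxic concentration (TC50) calculated by the Reed and Muench method.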

Data set [3] relates to Coxsackievirus B3. Nature of the data set: Antiviral activity against coxsackievirus B3 infected in African green monkey Vero cells assessed as inhibition of virus-induced cytopathogenic effect at maximal nontoxic concentration dosed 1 hr after viral adsorption. In kind it is functional, organism-based. In short, it runs like this: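 Confluent Vero monolayers in 96-well plates infected with 100 TCID50 CVB3. After 1 h adsorption at 37 °C, cells washed with PBS. Then incubated at 37 °C in maintenance medium (MEM + 2% FBS) with or without compound, tested at its maximal nontoxic concentration.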

The nature of data set [4]: Selectivity index, ratio of TC50 for […] MDCK cells to IC50 for influenza A virus (A/Hanfang/359/95(H3N2)). It counts as toxicity, cell-based. Conditions: read-out: Selectivity Index. An outline of the steps: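 SI is TC50/IC50. TC50: MDCK cells were plated for 24 h, then exposed to graded compound concentrations for 48 h at 37 °C in 5% CO2, scored by CPE, and calculated by Reed–Muench. IC50 came from the H3N2-infected MDCK assay, with 1 h adsorption and then compound in MEM plus 2% FBS.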

Data set [5] can be described thus: Selectivity index, ratio of TC50 for African green monkey Vero cells to IC50 for coxsackievirus B3 infected in African green monkey Vero cells. In kind it is toxicity, cell-based. Particulars: read-out: Selectivity Index. In short, it runs like this:
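SI = TC50/IC50. TC50 from 48 h CPE-monitored Vero toxicity, calculated by Reed and Muench. IC50 from Vero monolayers infected with 100 TCID50 CVB3, adsorbed 1 h at 37 °C, PBS-washed, then maintained in MEM + 2% FBS with compound at 37 °C.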

For data set [6], the system named is Coxsackievirus B3. Description: Antiviral activity against coxsackievirus B3 infected in African green monkey Vero cells assessed as inhibition of virus-induced cytopathogenic effect dosed 1 hr after viral adsorption. In kind it is functional, organism-based. Conditions: Enterovirus B. An outline of the steps:
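Confluent Vero monolayers were infected with 100 TCID50 CVB3 and adsorbed for 1 h at 37 °C. They were then washed with PBS and kept at 37 °C in MEM plus 2% FBS, with or without a range of compound concentrations. Ribavirin served as positive control.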

Data set [7] concerns Influenza A virus. Nature of the data set: Antiviral activity against influenza A virus (A/Hanfang/359/95(H3N2)) infected in MDCK cells assessed as inhibition of virus-induced cytopathogenic effect at maximal nontoxic concentration dosed 1 hr after viral adsorption. In kind it is functional, organism-based.
Data set [8] in a line: Cytotoxic activity against African green monkey Vero cells assessed as cytopathogenic effect incubated for 48 hrs. In kind it is cell-based. Particulars: chlorocebus sabaeus, read-out: TC50. In short, it runs like this:
as §1

For data set [9], the system named is Coxsackievirus B3. Nature of the data set: Antiviral activity against coxsackievirus B3 infected in African green monkey Vero cells assessed as inhibition of virus-induced cytopathogenic effect dosed 1 hr after viral adsorption relative to ribavirin. It counts as functional.

As usually defined, the IC50 is the concentration needed to halve the response being measured. As to `O=C1C=C[C@@H](O)[C@@H]2[C@H]3CCCN4CCC[C@@H](CN12)[C@@H]34`, in [1], the IC50 came to 242 µM. Moreover, in [2], the CC50 at 48 h was greater than 762 µM. In addition, the inhibition result in data set [3] was “inactive”. In addition, in data set [4], the selectivity ratio is greater than 3.1.

In the case of `NC(=O)c1ncn([C@@H]2O[C@H](CO)[C@@H](O)[C@H]2O)n1` [RIBAVIRIN], the results for the selectivity ratio in data set [5] and in data set [4] were 6.8 and 813, respectively. In data set [6], the IC50 came out at 1200 µM.

For `O=C1CCC[C@@H]2[C@H]3CCCN4CCC[C@@H](CN12)[C@@H]34`, the inhibition result in [7] and in data set [3] was “inactive” throughout.

Consider `O=C1C=CC[C@@H]2[C@H]3CCC[N+]4([O-])CCC[C@@](O)(CN12)[C@@H]34` (some centres not stated), for which the inhibition result in data set [3] is “inactive”.

With `O=C1[C@@H](O)CC[C@@H]2[C@H]3CCCN4CCC[C@@H](CN12)[C@@H]34`, the CC50 at 48 h in data set [8] is 757 µM. In [5], the selectivity ratio is 4.1. The inhibition entry in data set [7] is “inactive”. The IC50 in data set [6] stood at 184 µM.

Turning to `O=C1CC=C[C@@H]2[C@H]3CCCN4CCC[C@@](O)(CN12)[C@@H]34`, the inhibition result in data set [7] and in data set [3] was “inactive” each time.

Turning to `O=C1C=CC[C@@H]2[C@H]3CCCN4CCC[C@@](O)(CN12)[C@@H]34`, the IC50 in data set [1] was determined as 440 µM. For the same compound, the CC50 at 48 h in [2] is greater than 762 µM. The inhibition entry in data set [3] was “inactive”. In addition, the selectivity ratio in [4] is greater than 1.7.

As for `O=C1[C@@H](O)CC[C@@H]2[C@H]3CCC[N+]4([O-])CCC[C@@H](CN12)[C@@H]34` (some centres not stated), the inhibition entry in data set [7] and in data set [3] was “inactive” throughout.

For the compound `O=C1C=C[C@H](O)[C@@H]2[C@H]3CCCN4CCC[C@@H](CN12)[C@@H]34`, the IC50 in [1] was 84.7 µM. Besides, the CC50 at 48 h in [2] worked out at 479 µM. Further, in data set [3], the inhibition entry is “inactive”. Further, the selectivity ratio in [4] was found to be 5.7.

Consider `O=C1CCC[C@@H]2[C@H]3C[C@H](O)CN4CCC[C@@H](CN12)[C@@H]34`, for which the inhibition result in data set [7] and in [3] was “inactive” throughout.

Take `O=C1CCC[C@@H]2[C@H]3CCCN4CCC[C@@](O)(CN12)[C@@H]34`: the CC50 at 48 h in [8] is greater than 757 µM. In addition, the selectivity ratio in [5] was greater than 3. The inhibition entry in [7] is “inactive”. For the same compound, the IC50 in data set [6] worked out at 252 µM.

`O=C1CCC[C@@H]2[C@H]3CCC[N+]4([O-])CCC[C@@H](CN12)[C@@H]34` (some centres not stated): the inhibition entry in data set [7] and in [3] was “inactive” in each case.

On to `O=C1C=CC[C@@H]2[C@H]3CCC[N+]4([O-])CCC[C@@H](CN12)[C@@H]34` (some centres not stated) [OXYSOPHOCARPINE], for which, in data set [1], the IC50 came out at 403 µM. Further, the CC50 at 48 h in data set [2] was greater than 762 µM. The inhibition result in data set [3] is “inactive”. Also, the selectivity ratio in data set [4] is greater than 1.9.

Take `O=C1C=CC[C@@H]2[C@H]3CCCN4CCC[C@@H](CN12)[C@@H]34`: the inhibition entry in data set [7] and in data set [3] was “inactive” each time.

As for `O=C1C=C[C@@H](O)[C@@H]2[C@H]3CCC[N+]4([O-])CCC[C@@H](CN12)[C@@H]34` (some centres not stated), the CC50 at 48 h in data set [8] is 115 µM. Also, in data set [5], the selectivity ratio was 4.3. Besides, the inhibition result in data set [7] is “inactive”. Besides, in data set [9], the “Ratio IC50” value came to 45. Moreover, in [6], the IC50 came to 26.6 µM.

As to `O=C1C=CC[C@@H]2[C@H]3C[C@H](O)CN4CCC[C@@H](CN12)[C@@H]34`, the CC50 at 48 h in data set [8] was greater than 762 µM. The selectivity ratio in data set [5] is greater than 3.9. For the same compound, the inhibition result in data set [7] was “inactive”. In addition, the IC50 in data set [6] is 197 µM.

As for `O=C1CCC[C@@H]2[C@H]3CCC[N+]4([O-])CCC[C@@](O)(CN12)[C@@H]34` (some centres not stated), the inhibition result in data set [7] and in [3] was “inactive” throughout.

Regarding `O=c1cccc2n1C[C@@H]1CCCN3CCC[C@H]2[C@H]13`, the IC50 in [1] was determined as 63.1 µM. For the same compound, in [2], the CC50 at 48 h was found to be 273 µM. In addition, the inhibition entry in [3] is “inactive”. Further, in data set [4], the selectivity ratio came out at 4.3.

For the compound `CCOC(=O)C1=C[C@@H](OC(CC)CC)[C@H](NC(C)=O)[C@@H](N)C1` [OSELTAMIVIR], the IC50 in [1] was determined as 1.07 µM. Moreover, the selectivity ratio in [4] was determined as 2870.
